Results from ChEMBL document CHEMBL5608261, “Pharmacophore Establishment and Optimization of Saturated 1,6-Naphthyridine-Fused Quinazolinones that Inhibit Meningoencephalitis-Causing Naegleria fowleri” (J Med Chem, 2024).
≈ marks a conversion by molar mass, not a printed value.

Columns and labels:
[1] = Stability in CD-1 mouse plasma assessed as half-life measured upto 120 mins by LC-MS analysis; type: ADME, cell-free; details: 2 h
Naegleria fowleri [2] = assay: Anti-ameobic activity against Naegleria fowleri Nf69 (ATCC 30215) trophozoites assessed as inhibition of amoeba growth incubated for 48 hrs by CellTiter-Glo assay; type: functional, organism-based
Procedure, shortened: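 Axenic Nf69 trophozoites were seeded at 1 × 10^4 cells/mL in Nelson's complete medium with 10% heat-inactivated FBS. Compound was added at 20 to 0.375 μM (lower ranges for very potent compounds), with vehicle controls, for 48 h at 37 °C and 5% CO2. CellTiter-Glo luminescence gave % growth inhibition versus controls, and triplicate means were fitted to dose–response curves for EC50.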

[3] = Metabolic stability in human liver microsomes assessed as half-life; type: ADME, Microsome
Naegleria fowleri [4] = assay: Anti-ameobic activity against Naegleria fowleri TY (ATCC 30107) trophozoites assessed as inhibition of amoeba growth incubated for 48 hrs by CellTiter-Glo assay; type: functional, organism-based
Procedure, shortened: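 TY strain (ATCC 30107) trophozoites, seeded at 1 × 10^4 cells/mL, were exposed 48 h (37 °C, 5% CO2) to vehicle or compound, with concentrations initially 20 to 0.375 μM. CellTiter-Glo luminescence gave % growth inhibition versus controls. EC50 was fit from triplicate runs (n = 3, ± SEM).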

[5] = Protein binding in CD-1 mouse plasma incubated for 4 hrs by equilibrium dialysis based LC-MS/MS analysis; type: ADME, cell-free; details: CD-1, mouse, read-out: PPB (converted)
[6] = Kinetic solubility of compound at pH 7.4 incubated for 24 hrs by HPLC analysis; type: physicochemical; details: buffer; for solubility kinetic at 24 h: pH 7.4, read-out: Kinetic_solubility; for Kinetic_solubility: pH 7.4, 24 h
SH-SY5Y = assay: (§1) Cytotoxicity against human SH-SY5Y cells assessed as reduction in cell viability incubated for 72 hrs by CellTiter-Glo assay; type: toxicity, cell-based; details: sh-sy5y, 72 h
Procedure, shortened: (§2)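 SH-SY5Y cells at 2000 per well attached overnight at 37 °C. Compound from 20 mM DMSO stocks was added in triplicate as a dose series starting at 20 μM, with doxorubicin as positive control.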

[7] = Selectivity index, ratio of CC50 for cytotoxicity against human SH-SY5Y cells to EC50 for anti-amoebic activity against Naegleria fowleri Nf69 (ATCC 30215) assessed as inhibition of amoeba growth; type: toxicity, cell-based; details: for selectivity ratio: SH-SY5Y cells, read-out: Ratio CC50/EC50
[8] = Metabolic stability in CD-1 mouse liver microsomes assessed as half-life incubated for 60 mins by LC-MS/MS analysis; type: ADME, Microsome; details: 1 h
Procedure, shortened: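 Half-life measured in CD-1 mouse liver microsomes with NADPH over a 60 min exposure.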

[9] = Protein binding in CD-1 mouse plasma assessed as free fraction incubated for 4 hrs by equilibrium dialysis based LC-MS/MS analysis; type: ADME, cell-free
[10] = as §1; type: toxicity, cell-based; details: SH-SY5Y cells; procedure, shortened: as §2
Naegleria fowleri [11] = assay: Anti-ameobic activity against Naegleria fowleri Nf69 (ATCC 30215) trophozoites infected in female CD-1 mouse model assessed as survival rate at 5 mg/kg, ip pre-infected for 48 hrs from day 0 followed by once daily compound administration from day 2 to day 6 and measured on day 14 post-infection relative to control; type: functional; details: 312 h, time 13 day
Procedure, shortened: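 Female CD-1 mice (n = 6/group) were infected intranasally with Nf69 trophozoites on day 0. After a 48 h establishment period, they received IP dosing at 5 mg/kg once daily for 5 days, alongside a vehicle-only infected control group. Survival was followed for 14 days with Kaplan–Meier analysis. Survivor brain tissue was cultured for amoeba, and survival counted only mice whose brains were free of amoeba.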

[12] = Naegleria fowleri, Nf69 (ATCC 30215), 48 h

Compound	EC50 (Naegleria fowleri [2])	solubility kinetic at 24 h [6]	CC50 (SH-SY5Y)	t1/2 [8]	EC50 (Naegleria fowleri [2]; [12])	selectivity ratio [7]	further results
COc1cc2nc3n(c(=O)c2cc1Cl)CC[C@@H]1[C@@H]3CCCN1CC1COC1	490 nM	29.1 µM (≈ 11.3 µg/mL)	> 20 µM	75.6 min	–	–	t1/2 [1]: > 289 min; t1/2 [3]: 80.3 min; EC50 (Naegleria fowleri [4]): 470 nM; fraction unbound at 4 h [5]: 0.26; Ratio CC50/EC50 [7]: > 40.8; fraction unbound at 4 h [9]: 0.26
CN1CCC[C@@H]2c3nc4cc(Cl)c(Cl)cc4c(=O)n3CC[C@H]21	86 nM	–	7.8 µM	6.1 min	–	–	Kinetic_solubility ([6]; 24 h): 98.2 µM; Ratio CC50/EC50 [7]: 90.7
CN1CCC[C@@H]2c3nc4ccc(Cl)cc4c(=O)n3CC[C@H]21	280 nM	–	> 20 µM	11.5 min	–	–	Kinetic_solubility ([6]; 24 h): 129 µM; Ratio CC50/EC50 [7]: > 71.4
CN1CCC[C@@H]2c3nc4ccc(C(F)(F)F)cc4c(=O)n3CC[C@H]21	250 nM	–	–	10.9 min	–	–	Kinetic_solubility ([6]; 24 h): 109 µM; Ratio CC50/EC50 [7]: > 80
COc1cc2nc3n(c(=O)c2cc1Cl)CC[C@H]1[C@H]3CCCN1CC(C)C	–	2.6 µM (≈ 0.977 µg/mL)	1 µM	–	27 nM	38	–
O=c1c2cc(Cl)c(Cl)cc2nc2n1CC[C@@H]1[C@@H]2CCCN1CC1COC1 (racemic)	–	–	> 20 µM	109 min	6 nM	> 33000	Kinetic_solubility [6]: 40 µM
COc1cc2nc3n(c(=O)c2cc1Cl)CC[C@@H]1[C@@H]3CCCN1CC1COC1 (racemic)	29 nM	–	5 µM	> 145 min	–	–	Kinetic_solubility ([6]; 24 h): 198 µM; Ratio CC50/EC50 [7]: 172
CC(C)OCCN1CCC[C@@H]2c3nc4cc(Cl)c(Cl)cc4c(=O)n3CC[C@H]21 (racemic)	–	–	> 20 µM	9.8 min	0.4 nM	–	–
COc1cc2nc3n(c(=O)c2cc1Cl)CC[C@@H]1[C@@H]3CCCN1CCOC(C)C (racemic)	–	65.7 µM (≈ 26.7 µg/mL)	2.5 µM	3.1 min	110 nM	22.7	–
O=c1c2cc(Cl)c(Cl)cc2nc2n1CC[C@@H]1[C@@H]2CCCN1CC1CCOCC1 (racemic)	–	–	> 20 µM	67.2 min	7 nM	–	–
COc1cc2nc3n(c(=O)c2cc1C#N)CC[C@@H]1[C@@H]3CCCN1CC1COC1 (racemic)	–	136 µM (≈ 51.7 µg/mL)	> 20 µM	104.6 min	120 nM	> 167	–
CN1CCC[C@@H]2c3nc4cc(Cl)c(Cl)cc4c(=O)n3CC[C@H]21 (racemic)	200 nM	138 µM (≈ 46.7 µg/mL)	–	–	–	> 100	CC50 at 72 h [10]: > 20 µM
CN1CCC[C@@H]2c3nc4ccc(Cl)cc4c(=O)n3CC[C@H]21 (racemic)	1000 nM	187 µM (≈ 56.8 µg/mL)	–	18.5 min	–	–	CC50 at 72 h [10]: > 20 µM; Ratio CC50/EC50 [7]: > 20
CN1CCC[C@@H]2c3nc4ccc(C(F)(F)F)cc4c(=O)n3CC[C@H]21 (racemic)	1100 nM	159 µM (≈ 53.6 µg/mL)	–	21.2 min	–	–	CC50 at 72 h [10]: > 20 µM; Ratio CC50/EC50 [7]: > 18.2
COc1cc2nc3n(c(=O)c2cc1Cl)CC[C@@H]1[C@@H]3CCCN1CCN1CCCC1 (racemic)	–	172 µM (≈ 71.7 µg/mL)	> 20 µM	> 145 min	740 nM	> 27	–
O=c1c2cc(Cl)c(Cl)cc2nc2n1CC[C@@H]1[C@@H]2CCCN1CCO (racemic)	–	–	> 20 µM	83.1 min	20 nM	–	Kinetic_solubility [6]: < 10 µM
COc1cc2nc3n(c(=O)c2cc1Cl)CC[C@@H]1[C@@H]3CCCN1CC1CCC1 (racemic)	–	4.6 µM (≈ 1.78 µg/mL)	0.64 µM	3.8 min	15 nM	42.7	–
O=c1c2cc(Cl)c(Cl)cc2nc2n1CC[C@@H]1[C@@H]2CCCN1CC1CC1 (racemic)	–	–	4.8 µM	18.3 min	2 nM	2400	–
COc1cc2nc3n(c(=O)c2cc1Cl)CC[C@@H]1[C@@H]3CCCN1CCN1CCOCC1 (racemic)	–	43.1 µM (≈ 18.7 µg/mL)	> 20 µM	29.8 min	520 nM	> 38.5	–
COc1cc2nc3n(c(=O)c2cc1Cl)CC[C@@H]1[C@@H]3CCCN1CC1CC1 (racemic)	–	76.1 µM (≈ 28.5 µg/mL)	1 µM	12.6 min	23 nM	43.5	–
O=c1c2cc(Cl)c(Cl)cc2nc2n1CC[C@@H]1[C@@H]2CCCN1Cc1cccnc1 (racemic)	–	–	> 20 µM	21.9 min	0.2 nM	–	–
COCCN1CCC[C@@H]2c3nc4cc(Cl)c(Cl)cc4c(=O)n3CC[C@H]21 (racemic)	–	–	10 µM	17 min	23 nM	435	–
COc1cc2nc3n(c(=O)c2cc1Cl)CC[C@@H]1[C@@H]3CCCN1Cc1cccnc1 (racemic)	–	3.8 µM (≈ 1.56 µg/mL)	> 20 µM	–	120 nM	> 167	–
O=c1c2cc(Cl)c(Cl)cc2nc2n1CC[C@@H]1[C@@H]2CCCN1CCN1CCOCC1 (racemic)	–	–	> 20 µM	75.2 min	11 nM	–	Kinetic_solubility [6]: 206 µM
C[C@@H]1[C@H](O)[C@@H](C)/C=C/C=C/C=C/C=C/C=C/C=C/C=C/[C@H](O[C@@H]2O[C@H](C)[C@@H](O)[C@H](N)[C@@H]2O)C[C@@H]2O[C@](O)(C[C@@H](O)C[C@@H](O)[C@H](O)CC[C@@H](O)C[C@@H](O)CC(=O)O[C@H]1C)C[C@H](O)[C@H]2C(=O)O [AMPHOTERICIN B]	–	–	–	–	–	–	survival at 5 mg/kg (Naegleria fowleri [11]): 17%
